Activity calls are given as the source filed them. The calls are words filed in the database; no cut-off is given here.
Molecular target: AMP-activated protein kinase, AMPK (Homo sapiens) (UniProt P54646+O43741+P54619+Q9UGJ0+Q9Y478+Q13131+Q9UGI9)
Assay: Activation of AMPK in human HepG2 cells assessed as reduction of gluconeogenesis at 1 mM after 24 hrs by enzymatic colorimetric assay
Format: cell-based
In short: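 HepG2 cells seeded in DMEM with 10% FBS, switched next day to FBS-free medium and treated 24 h. Medium then replaced by glucose-free, phenol red-free DMEM with 20 mM sodium lactate and 2 mM sodium pyruvate. After 6 h, glucose released into the medium was measured by enzymatic colorimetric assay and normalized to total cell protein. Mean ± SEM; one-way ANOVA with Tukey test.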

Activity: Active
SMILES: CN(C)C(=N)NC(=N)N
